From the EternaBench riboswitch data

Test system: MS2 coat protein
Assay: apparent Kd, MS2 coat protein; higher = weaker binding; RNA-MaP array; FMN 200 µM where present
Method in brief: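 Stalled E. coli RNA polymerase transcribed each design on Illumina sequencing-chip clusters. The clusters were titrated with SNAP-549-labelled MS2 coat protein, starting at 0.7 or 1.5 nM and doubling up to 3 µM, first without ligand and then with constant ligand, in 100 mM Tris-HCl pH 7.5, 80 mM KCl, 4 mM MgCl2, BSA, DTT, yeast tRNA and Tween-20. Green signal was normalised to red-channel RNA signal and to the control-cluster median Fmax. The apparent Kd is the median of filtered binding-curve fits made for each cluster.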

[1] = designed as: OFF switch for flavin mononucleotide, no ligand
[2] = ligand present: flavin mononucleotide, designed as: OFF switch for flavin mononucleotide
[3] = designed as: ON switch for flavin mononucleotide, no ligand
[4] = ligand present: flavin mononucleotide, designed as: ON switch for flavin mononucleotide

Sequence: CACUGCAAUGUAGGAUAUCGACUGGAAUACAGUCGAGAAGGACAUGAGGAUCACCCAUGUAAUCCUAAUAAUAAAUAAGCAGUG
- apparent Kd [1]: 12.4 nM
- apparent Kd [2]: 18.4 nM

Sequence: CACUGCAAUGUAGGAUAUCGACUGGAAUACAGUCGAGAAGGACAUGAGGAUCACCCAUGUCAUCCUAAUAAUAAAUAAGCAGUG
- apparent Kd [1]: 14.4 nM
- apparent Kd [2]: 19.5 nM

Sequence: CAGCAUCAUGUAGGAUAUGCGUGGCGAAGCUAUGCAGAAGGACAUGAGGAUCACCCAUGUCUUACUGUGCGUACACAGUUGCUG
- apparent Kd [1]: 6.87 nM
- apparent Kd [2]: 11.3 nM

Sequence: CAGGACAGAGGAUAUACAUAGAUACAGAUUCAUGUAGAACUACAUGAGGAUCACCCAUGUAGAAGGCUGACCUG
- apparent Kd [1]: 28.5 nM
- apparent Kd [2]: 221 nM

Sequence: CAGGACAGGAAACGGAGCGGCCAACAUGAGGAUCACCCAUGUAAGGAUAUGCCUACUAAAAGUAGGCAGAAGGUACAGAAGGCA
- apparent Kd [1]: 29.9 nM
- apparent Kd [2]: 73.1 nM

Sequence: CAGGUAGCUAGAGGAUAUACACGUCUGGAUAAACCAGACGAAUAAACCACAUGAGGAUCACCCAUGUAGAAGGCUAGCUGCCUG
- apparent Kd [1]: 15.2 nM
- apparent Kd [2]: 22.7 nM

Sequence: CAGUACUGAGGAUAUACAUGAGGAUCACCCAUGUAUUCCAGCUAGGAAACUAGCACAUGUAGAAGGCAGUACUG
- apparent Kd [1]: 14.2 nM
- apparent Kd [2]: 31.1 nM

Sequence: CAGUACUGAGGAUAUACAUGAGGAUCACCCAUGUCCUAAAAGUAGGAUACUACUAUUAGUAGAAGGCAGUACUG
- apparent Kd [1]: 17.9 nM
- apparent Kd [2]: 190 nM

Sequence: CAGUACUGAGGAUAUACAUGAGGAUCACCCAUGUGAAUAGCAUAGGAAACUAUGCUAUGUAGAAGGCAGUACUG
- apparent Kd [1]: 14.1 nM
- apparent Kd [2]: 22.6 nM

Sequence: CAGUACUGAGGAUAUACAUGAGGAUCACCCAUGUGCCUUAGCUAGGAUACUAGCAUUAGUAGAAGGCAGUACUG
- apparent Kd [1]: 14.1 nM
- apparent Kd [2]: 158 nM

Sequence: CAGUACUGAGGAUAUACAUGAGGAUCACCCAUGUGGUUAAGCUAGGAAACUAGCAAAUGUAGAAGGCAGUACUG
- apparent Kd [1]: 240 nM
- apparent Kd [2]: 85.1 nM

Sequence: CAGUACUGAGGAUAUACAUGAGGAUCACCCAUGUGUUCCAGCUAGGAGACUAGCAAAAGUAGAAGGCAGUACUG
- apparent Kd [1]: 27 nM
- apparent Kd [2]: 345 nM

Sequence: CAGUACUGAGGAUAUACAUGAGGAUCACCCAUGUGUUCCAGCUAGGGAACUAGCAAAAGUAGAAGGCAGUACUG
- apparent Kd [1]: 22.4 nM
- apparent Kd [2]: 437 nM

Sequence: CAGUACUGAGGAUAUACAUGAGGAUCACCCAUGUGUUCCUUGUAGGAUAUGCGCAAAAGUAGAAGCCAGAAGGAGAUGUGCCUA
- apparent Kd [1]: 6.95 nM
- apparent Kd [2]: 7.31 nM

Sequence: CAGUUCUGAGGAUAUCCAUCCUCCUACAUGAGGAUCACCCAUGUUUCCCUCUGGGUUUUCGGAGAAGGCAGUUAUC
- apparent Kd [1]: 299 nM
- apparent Kd [2]: 547 nM

Sequence: CAUAACGGCUGAGGAUAUUGAAUGUGCGUGGACAUGAGGAUCACCCAUGUUCAAGAAGGCAGCAAUUUACUUGGAUCUAUCCGC
- apparent Kd [1]: 66.2 nM
- apparent Kd [2]: 217 nM

Sequence: CAUAACUUUGAUCUCUCCUACAUGAGGAUCACCCAUGUUGAGAGAAGGAGGCGGCGGAGUGCCGCCUAGGAUAUCUGAAGGGUC
- apparent Kd [1]: 6.06 nM
- apparent Kd [2]: 7.35 nM

Sequence: CAUAGGCGAGGAUAUACAUGAGGAUCACCCAUGUAAGGAAACCUGGCAGACUCAGAAUGUAGAAGGCGCACUGA
- apparent Kd [1]: 21.6 nM
- apparent Kd [2]: 41 nM

Sequence: CAUAGUAAUUAGGAUAUCUGCCGGCUGAACCGAGGAGAAGGGAUUACAUGAGGAUCACCCAUGUGGUCCUAAGA
- apparent Kd [1]: 17 nM
- apparent Kd [2]: 18.7 nM

Sequence: CAUAUACAUGAGGAUCACCCAUGUUAGGAUAUGUUUUAACCGCGCGCAGGGUUAGUUGGCAGAAGGGAUCUGGG
- apparent Kd [1]: 31.4 nM
- apparent Kd [2]: 39 nM

Sequence: CAUCUGUCAGGAUAUAUGCGAGGGCCACGAAGCGGCCCUUCAUAGAAGGGACAUGAGGAUCACCCAUGUAGAUC
- apparent Kd [1]: 461 nM
- apparent Kd [2]: 310 nM

Sequence: CAUGAUCAUGUAGGAUAUAUACUGGAAUACAGUAUAGAAGGACAUGAGGAUCACCCAUGUUAUGUGCCUCCAAGUGAGAUCAUG
- apparent Kd [1]: 20.1 nM
- apparent Kd [2]: 28.3 nM

Sequence: CAUGAUUGGGAAGGAUAUUGACCUAGUUAGUGCCGAGAAGGUCCCUUUCACAUGAGGAUCACCCAUGUGAGACUGGUGUUCGAG
- apparent Kd [1]: 26.5 nM
- apparent Kd [2]: 50.4 nM

Sequence: CAUGGCACGUAGGAUAUCUCGCAGCCCGGCUGCAGAGAAGGACGUACAUGAGGAUCACCCAUGUAUGAUCCAAA
- apparent Kd [1]: 24.5 nM
- apparent Kd [2]: 49.2 nM

Sequence: CAUGUCCUCACAGGAUAUGCAAUGUAUUUCAUUGCAGAAGGGUGAACACAUGAGGAUCACCCAUGUGGACAUGAUAUAUUUAAG
- apparent Kd [3]: 529 nM
- apparent Kd [4]: 63.4 nM

Sequence: CAUGUGUAAGGAUAUGACAAUGGUAUCUUCGGAUACCAUUGUCAGAAGGUACAUGAGGAUCACCCAUGUACAUC
- apparent Kd [1]: 14.3 nM
- apparent Kd [2]: 16.8 nM

Sequence: CAUUAAUUCAUUAUAGUAAUUAUACAGGAUAUGUUACAUGAGGAUCACCCAUGUAUUCAUGGUAAACAGAAGGGUAAUACUAGA
- apparent Kd [1]: 12.3 nM
- apparent Kd [2]: 22.4 nM

Sequence: CAUUAAUUCAUUAUAGUAAUUAUACAGGAUAUGUUACAUGAGGAUCACCCAUGUAUUCUUGGUAAACAGAAGGGUAUUUCUAGU
- apparent Kd [1]: 7.35 nM
- apparent Kd [2]: 9.31 nM

Sequence: CCAAGCUGUGUGAGGAUAUGCUGAACCUUGGUUCAGCAGAAGGCACAUGAGGAUCACCCAUGUGAAAAGCUUGG
- apparent Kd [1]: 16.2 nM
- apparent Kd [2]: 56 nM

Sequence: CCAAGCUGUGUGAGGAUAUGCUGGUCCUUGGAUCAGCAGAAGGCACAUGAGGAUCACCCAUGUGAAAAGCUUGG
- apparent Kd [1]: 15.1 nM
- apparent Kd [2]: 52.1 nM

Sequence: CCACCCUGAGGAUAUCCACCCUCAUACAUGAGGAUCACCCAUGUUCAUCCCUGAGUACCCGGAGAAGGCAGAUUUC
- apparent Kd [1]: 87.7 nM
- apparent Kd [2]: 57.9 nM

Sequence: CCACUGUCAGGAUAUCGUGCAUAAGCGUUUACAUUUAUGUGCGAGAAGGGACAUGAGGAUCACCCAUGUAAACG
- apparent Kd [1]: 417 nM
- apparent Kd [2]: 653 nM

Sequence: CCAGGCAGUGUGAGGAUAUCGUGGUCCUUGGAUCACGAGAAGGCACAUGAGGAUCACCCAUGUGAAUAGCUUGG
- apparent Kd [1]: 22.2 nM
- apparent Kd [2]: 87.3 nM

Sequence: CCAUAUAAAUAAGGAUAUUAAGUUGAUUAUCCUCAAACAUGAGGAUCACCCAUGUAUAGUCUUAUUAAGAAGGUAUAGUGUUGG
- apparent Kd [3]: 608 nM
- apparent Kd [4]: 545 nM

Sequence: CCAUCAGCGGGCGUAUCGGUUGGACAUGAGGAUCACCCAUGUAGAAGGACAGGAGUAUUUCGGCUGUAGGAUAUACAUUUGGUG
- apparent Kd [1]: 22.5 nM
- apparent Kd [2]: 52.7 nM

Sequence: CCAUCGAGUGUGAGGAUAUGCUGUUCGAAAGAGCAGCAGAAGGCACAUGAGGAUCACCCAUGUGGAUACGGUGG
- apparent Kd [1]: 29.1 nM
- apparent Kd [2]: 212 nM

Sequence: CCAUCGGAAGGAUAUACAUGAGGAUCACCCAUGUGCGAGCCCGCGCUCUCGGGAAGAUGUAGAAGGUUCAAGAA
- apparent Kd [1]: 35.9 nM
- apparent Kd [2]: 36.3 nM

Sequence: CCAUGCGGAAUAGGAUAUUCAUUCAUGAGGAUAGAAGAAGGGUUACAUGAGGAUCACCCAUGUAUACACAUGAGGAUCCCUUAC
- apparent Kd [1]: 162 nM
- apparent Kd [2]: 180 nM

Sequence: CCAUGGCAUGUAGGAUAUGUCUGACAAAGUCAGACAGAAGGACAUGAGGAUCACCCAUGUAAAAGAAAACCAACAUAGCCAUGG
- apparent Kd [1]: 6.23 nM
- apparent Kd [2]: 5.88 nM

Sequence: CCAUGGCUGUAAGGAUAUGUCUGACAAAGUCAGACAGAAGGUACAUGAGGAUCACCCAUGUGAAGAAAACCACAUUUGCCAUGG
- apparent Kd [1]: 6.68 nM
- apparent Kd [2]: 8.41 nM

Sequence: CCAUGGUGGGCAGGAUAUCGUCCAGCUUGCGGACGAGAAGGGCUCAAACAUGAGGAUCACCCAUGUGAAGAGCGGGUUGUCCAA
- apparent Kd [1]: 24.6 nM
- apparent Kd [2]: 146 nM

Sequence: CCAUUUCAGUAAGGAUAUAUAAACAUGACGAUACAUGAGGAUCACCCAUGUGUAGAAGGUACUAAUACAUAUAAUGCAAUGUUC
- apparent Kd [1]: 16.6 nM
- apparent Kd [2]: 15.7 nM

Sequence: CCCAUCGCAUGAGGAUAUGGUCAGCUUUGCUGACCAGAAGGCAUGUCAUAAGACAUGAGGAUCACCCAUGUAGUUAAGAUGGGA
- apparent Kd [3]: 654 nM
- apparent Kd [4]: 48.3 nM

Sequence: CCCAUGUCAGGAUAUCUAAGAGAGGGCCAGCCCUCUCCUCCGGAGAAGGGACAUGAGGAUCACCCAUGUAAAAC
- apparent Kd [1]: 129 nM
- apparent Kd [2]: 25.5 nM

Sequence: CCCGGCGAGUCGCUACGCCGAGAGCAGGAUAUUCCGCCGUGAUCUACAUGAGGAUCACCCAUGUGGAAGAAGGGCUACACAAAA
- apparent Kd [1]: 15.1 nM
- apparent Kd [2]: 158 nM

Sequence: CCCGUGUGUUAAGGAUAUGGCAGGCGCGUUGAACCAGAAGGUAGCACAUGAGGAUCACCCAUGUGAAUGCUCGCGACUCGAGCG
- apparent Kd [1]: 43.6 nM
- apparent Kd [2]: 18.2 nM

Sequence: CCCGUGUUAGGAUAUACGGCACACCUGCCAGCAGGUGUAUAGUAGAAGGAACAUGAGGAUCACCCAUGUAUAGC
- apparent Kd [1]: 38.1 nM
- apparent Kd [2]: 36 nM

Sequence: CCCUCACAUGAGGAUCACCCAUGUCAGGAUAUCUCACAUCGGCCUUAGGCCAAUGUCAAGAGAAGGGACGUAUC
- apparent Kd [1]: 22.3 nM
- apparent Kd [2]: 33.9 nM

Sequence: CCCUCACAUGAGGAUCACCCAUGUCAGGAUAUUCGAACGGUGUGUUUUUGGCCAGUUGGAAGAAGGGACAUAAA
- apparent Kd [1]: 29.7 nM
- apparent Kd [2]: 117 nM

Sequence: CCCUCACAUGAGGAUCACCCAUGUGAGGAUAUGCAUUCCAAAGCGAGCUUUGAGAAGAGUAGAAGGCACUGGUG
- apparent Kd [1]: 17.1 nM
- apparent Kd [2]: 19.9 nM

Sequence: CCCUCACAUGAGGAUCACCCAUGUUAGGAUAUCUACCUGGAGCUUUGAUUAGCCCAACGGAGAAGGAACGUGCA
- apparent Kd [1]: 19 nM
- apparent Kd [2]: 18.7 nM

Sequence: CCGAAUGUCACAGGAUAUGGUCCGGGCACGCGACCAGAAGGGUGAUCUCACAUGAGGAUCACCCAUGUGCAGGCGUAAGGCUGC
- apparent Kd [3]: 28.4 nM
- apparent Kd [4]: 193 nM

Sequence: CCGACAUGAGGAUAUCCAUCUGGAUCAGACUAGAUCCUGAUGGAGAAGGCACAUGAGGAUCACCCAUGUUACGG
- apparent Kd [1]: 373 nM
- apparent Kd [2]: 89.1 nM

Sequence: CCGACUUACUAGGAUAUCAGAGUCGAAAGACUCUGAGAAGGAGUAACAUGAGGAUCACCCAUGUGUCCUAUCGG
- apparent Kd [1]: 23.3 nM
- apparent Kd [2]: 77.7 nM

Sequence: CCGAUAAUAGGACAGGAUAUGACUGUCGUCACAUGAGGAUCACCCAUGUCCCGGCAAUGCCACCGUUAGAAGGGUCCUAUCUCGA
- apparent Kd [3]: 14.9 nM
- apparent Kd [4]: 14.6 nM

Sequence: CCGCAGUUAGGAUAUACAUGAGGAUCACCCAUGUGUCCAUCUGUAAUAAGACAGGAUAGUAGAAGGAACUGGCG
- apparent Kd [1]: 14.8 nM
- apparent Kd [2]: 25.9 nM
